The structures appear in SMILES notation. The source made the active and inactive calls. No cut-off for these calls is given here.

Assay [1] relates to L132. As to the kind of experiment: Cytoprotective activity against cisplatin-induced cell death in human L-132 cells at 3 uM pretreated for 1 hr followed by cisplatin addition measured after 24 hrs by FACS analysis. It counts as functional, cell-based. A digest of the protocol: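 L132 cells in RPMI with 10% FBS. 1 h pretreatment at 3 μM, then 0.5 μM paclitaxel or 20 μM cisplatin for 24 h, or 10 Gy γ-rays for 48 h. Cells trypsinized, washed, stained with propidium iodide and analysed by flow cytometry. Means ± SD of ≥3 independent experiments, fold-change vs negative control.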
A general note: Flow cytometry measures light scatter and fluorescence of single cells or particles in a stream.

Assay [2] concerns L132. Briefly: Cytoprotective activity against cisplatin-induced PARP cleavage in human L-132 cells at 3 uM pretreated for 1 hr followed by cisplatin addition measured after 24 hrs by immunoblotting analysis. The format is functional, cell-based. A digest of the protocol:
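Human embryonic lung L132 cells in RPMI with 10% FBS. 1 h pretreatment at 3 μM, then 0.5 μM paclitaxel or 20 μM cisplatin for 24 h, or 10 Gy 137Cs γ-rays (3.81 Gy/min) for 48 h. Cleaved PARP and caspase-3 immunoblotted (ECL); bands normalized to loading control, fold-change vs negative control, ≥3 independent experiments.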
In general terms: Immunoblotting shows a protein as a band on a membrane.

The test system of a further assay is MEF. As to the kind of experiment: Cytoprotective activity against paclitaxel-induced PARP cleavage in HSF1 deficient MEF at 3 uM pretreated for 1 hr followed by paclitaxel addition measured after 24 hrs by immunoblotting analysis. It counts as functional, cell-based. Conditions: Mus musculus. In a few lines:
(§1)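 HSF1+/+ or HSF1−/− MEFs in DMEM with heat-inactivated 10% FBS, nonessential amino acids, glutamine, HEPES, 37 °C, 5% CO2. 1 h pretreatment at 3 μM, then 0.5 μM paclitaxel or 20 μM cisplatin for 24 h, or 10 Gy 137Cs γ-rays (3.81 Gy/min) for 48 h. Cleaved PARP and caspase-3 immunoblotted; bands normalized to loading control, fold-change vs negative control, ≥3 independent experiments.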

Assay [3] relates to Mus musculus. As to the kind of experiment: Protection against IR-induced reduction in circulating lymphocytes in ICR mouse at 10 mg/kg, ip administered once before and three times after 4.5 Gy irradiation measured after 9 days. It counts as functional, organism-based. A digest of the protocol:
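Female ICR mice (5–6 weeks) given 4.5 Gy whole-body IR, dosed ip at 10 mg/kg once before and three times after IR; 5 per group, sacrificed day 9. BM cellularity from H&E (hematopoietic cells per 200×200 μm area); peripheral WBC, lymphocytes, neutrophils; Ki67 IHC counted in five fields per femur; relative spleen weight vs control. Means ± SD, Student's t test.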

In assay [4] the target is T1, Heat shock factor protein 1 (Homo sapiens) (UniProt Q00613).
T1 sequence (whole entry): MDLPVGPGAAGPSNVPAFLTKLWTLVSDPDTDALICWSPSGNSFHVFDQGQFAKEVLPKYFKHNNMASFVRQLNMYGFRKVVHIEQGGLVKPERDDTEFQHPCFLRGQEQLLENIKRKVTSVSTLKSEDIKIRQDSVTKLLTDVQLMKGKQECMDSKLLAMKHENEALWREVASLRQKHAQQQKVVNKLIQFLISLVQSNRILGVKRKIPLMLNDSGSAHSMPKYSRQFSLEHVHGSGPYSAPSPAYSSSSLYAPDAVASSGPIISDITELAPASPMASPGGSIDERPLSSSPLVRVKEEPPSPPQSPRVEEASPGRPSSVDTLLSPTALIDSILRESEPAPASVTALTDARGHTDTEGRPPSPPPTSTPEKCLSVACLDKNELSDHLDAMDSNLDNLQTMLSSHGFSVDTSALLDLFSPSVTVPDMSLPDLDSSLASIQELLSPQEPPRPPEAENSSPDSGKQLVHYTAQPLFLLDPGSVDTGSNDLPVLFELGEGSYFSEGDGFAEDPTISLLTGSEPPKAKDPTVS
Briefly: Activation of HSF1 in human NCI-H460 cells expressing pGL4-hsp25 construct assessed as upregulation of hsp25 promoter activity at 10 to 30 uM after 12 hrs by luciferase reporter gene assay. It counts as cell-based. In a few lines: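 NCI-H460 cells stably carrying hsp25 or hsp70 promoter–luciferase reporters, seeded, treated after 24 h at 10 or 30 μM and harvested 12 h later. Lysate luciferase normalized to β-galactosidase; mean of three independent experiments, fold-change vs negative control.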

For assay [5], the target named is T2, Heat shock factor protein 1 (Mus musculus) (UniProt P38532).
T2 sequence (whole entry): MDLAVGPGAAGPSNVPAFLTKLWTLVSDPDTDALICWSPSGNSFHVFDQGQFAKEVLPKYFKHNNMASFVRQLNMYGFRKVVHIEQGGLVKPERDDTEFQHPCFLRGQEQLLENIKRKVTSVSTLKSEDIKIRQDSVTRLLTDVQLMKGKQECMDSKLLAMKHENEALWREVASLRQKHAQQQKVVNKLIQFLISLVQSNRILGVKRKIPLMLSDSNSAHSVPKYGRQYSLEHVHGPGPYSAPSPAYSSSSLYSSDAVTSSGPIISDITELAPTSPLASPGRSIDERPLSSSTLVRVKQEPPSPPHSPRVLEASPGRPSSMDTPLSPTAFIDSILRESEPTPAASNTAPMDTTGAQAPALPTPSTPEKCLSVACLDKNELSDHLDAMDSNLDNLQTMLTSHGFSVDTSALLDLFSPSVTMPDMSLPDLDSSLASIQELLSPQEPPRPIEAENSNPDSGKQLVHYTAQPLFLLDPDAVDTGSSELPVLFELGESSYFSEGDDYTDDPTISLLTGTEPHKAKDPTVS
Briefly: Activation of HSF1 in MEF assessed as protection against paclitaxel-induced caspase3 cleavage at 3 uM pretreated for 1 hr followed by paclitaxel addition measured after 24 hrs by immunoblotting analysis. It counts as cell-based. In a few lines: as §1

Assay [6] deals with T1, Heat shock factor protein 1 (Homo sapiens). As to the kind of experiment: Activation of HSF1 in human L132 cells assessed as increase in HSP70 protein levels at 1 to 3 uM after 12 hrs by immunoblotting analysis. The format is cell-based. A digest of the protocol:
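L132 cells treated at 3 μM for 12 h, or at various doses for 12 h, or at 3 μM over a time course. Lysates resolved by SDS-PAGE, blotted to nitrocellulose, milk-blocked, primary antibodies 18 h at 4 °C, ECL detection. HSP27, HSP70 and Ser326-phospho-HSF1 bands normalized to loading control; ≥3 independent experiments; celastrol 1 μM positive control.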

The target is the same in assay [7]. Briefly: Activation of HSF1 in human NCI-H460 cells assessed as upregulation of HSP25 protein levels at 10 to 30 uM after 12 hrs by Western blot analysis. It counts as cell-based. In a few lines:
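NCI-H460 cells treated 12 h at 10 or 30 μM; HSF1, HSP27 and HSP70 detected by Western blot.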

In assay [8] the target is T2, Heat shock factor protein 1 (Mus musculus). Briefly: Activation of HSF1 in MEF assessed as protection against IR-induced caspase3 cleavage at 3 uM pretreated for 1 hr followed by 10 Gy irradiation measured after 48 hrs by immunoblotting analysis. It counts as cell-based. In a few lines: as §1
Assay [9] deals with Mus musculus. As to the kind of experiment: Protection against IR-induced irritability in ICR mouse at 5 to 10 mg/kg, ip administered once before and three times after 7 Gy irradiation measured daily for 30 days. The format is functional, organism-based. In a few lines:
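Female ICR mice (5–6 weeks, 25–30 g) given 7 Gy whole-body IR; dosed ip at 5 or 10 mg/kg once before and three times after IR, DMSO stock diluted in modified PBS. Survival days and radiation sickness signs checked twice daily; 10 mice per group.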

Consider `COc1cc(/C=C/CO)ccc1O` [CONIFERYL ALCOHOL], for which the outcome (with L132 [1]; with L132 [2]; in the assay on Mus musculus [3]; in assay [4]; in assay [5]; in assay [6]) was Active. In addition, the result (in [7]; in [8]; with Mus musculus [9]) was Active. Moreover, the outcome in the assay on MEF was inactive.
Regarding `COc1cc(/C=C/C=O)ccc1O` [CONIFERYL ALDEHYDE], the result (in the assay with L132 [1]; in the assay on L132 [2]; in the assay on Mus musculus [3]; in assay [4]; in assay [5]; in assay [6]) was Active. Moreover, the result (in assay [7]; in assay [8]; in the assay on Mus musculus [9]) was Active. Moreover, in the assay with MEF, the result was inactive.

The values are drawn from ChEMBL document CHEMBL4190282, “The Conjugated Double Bond of Coniferyl Aldehyde Is Essential for Heat Shock Factor 1 Mediated Cytotoprotection” (J Nat Prod, 2017).
